Results reported in ChEMBL document CHEMBL3421606, “Organoselenocyanates and symmetrical diselenides redox modulators: Design, synthesis and biological evaluation” (Eur J Med Chem, 2015).
pIC50: −log10 of the molar value.

Columns and labels:
[1] = Antioxidant activity assessed as bleomycin-Fe2+-induced DNA degradation after 1 hr by spectrophotometry; format: physicochemical
Procedure, shortened: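 Mix of calf thymus DNA 0.5 mg/ml, bleomycin sulfate 0.05 mg/ml, MgCl2 5 mM, FeCl3 and test compound 2 mM, held 1 h at 37 °C. Stopped with EDTA, then 1% TBA and 25% HCl added, heated 80 °C 30 min. Cooled and centrifuged; TBA-reactive substances read at 532 nm as MDA equivalents. Ascorbic acid as reference. Means of 3 replicates.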

Candida albicans = assay: Antimicrobial activity against Candida albicans assessed as diameter of inhibition zone after 1 day by agar diffusion assay; format: functional
Procedure, shortened: (§1)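 Agar well/disc diffusion. 100 µL of suspension, 1x10^8 CFU/mL bacteria on nutrient agar or 1x10^4 spores/mL C. albicans on potato dextrose agar. 6 mm paper discs soaked with 20 µl of 1 mg/ml compound (20 µg per disc), incubated at 30°C. Inhibition zone diameter (mm) read after 1 and 2 days. Ampicillin (bacteria) and clotrimazole (fungus) controls at the same concentration.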

Staphylococcus aureus [2] = assay: Antimicrobial activity against Staphylococcus aureus assessed as diameter of inhibition zone after 2 days by agar diffusion assay relative to ampicillin; format: functional; design: concentration or dose not given beside the values
Procedure, shortened: (§2)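 Agar diffusion with 6 mm discs carrying 20 µL of 1 mg/ml compound on nutrient agar seeded with 1x10^8 CFU/mL bacteria, incubated at 30°C. Ampicillin run the same way at the same concentration. % activity index = inhibition zone of compound / inhibition zone of ampicillin x 100.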

Staphylococcus aureus [3] = assay: Antimicrobial activity against Staphylococcus aureus assessed as diameter of inhibition zone after 2 days by agar diffusion assay; format: functional; procedure, shortened: as §1
HepG2 = assay: Cytotoxicity against human HepG2 cells after 48 hrs by MTT assay; format: functional, cell-based; conditions: for IC50: hepg2; for pIC50: Homo sapiens, HepG2, 48 h, read-out: IC50
Procedure, shortened: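 HepG2 grown in DMEM with 10% calf serum at 37 °C. Seeded at 50,000 cells/mL, grown 2 days, then serial compound dilutions added for 48 h at 37 °C, 10% CO2. MTT at 0.5 mg/mL final for 2 h; formazan dissolved in DMSO and read at 590 nm. IC50 = concentration giving 50% of untreated-control absorbance, from dose-response curves, mean of two parallel experiments. 5-FU as reference.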

[4] = Antioxidant activity assessed as DPPH free radical scavenging activity after 30 mins by spectrophotometry; format: physicochemical; conditions: 0.5 h
Procedure, shortened: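 Compounds in methanol at 1 mg/ml. 200 µL added to 0.4 ml of 0.1 mM DPPH in methanol. Kept 30 min in the dark, then absorbance read at 517 nm against a blank (methanol, no DPPH). Scavenging % = (A blank − A sample)/A blank x 100. Ascorbic acid and ebselen served as reference antioxidants.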

Escherichia coli [5] = assay: Antimicrobial activity against Escherichia coli assessed as diameter of inhibition zone after 2 days by agar diffusion assay; format: functional; procedure, shortened: as §1
[6] = Antioxidant activity assessed as glutathione peroxidase like activity after 3 mins by spectrophotometry; format: physicochemical; conditions: 0.05 h
Procedure, shortened: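 NADPH-glutathione reductase coupled assay in 50 mM phosphate buffer with 0.1% Triton X-100, plus glutathione, glutathione reductase and NADPH. Compound at 41 µM; reaction started with 0.8 mM H2O2. A340 recorded over 3 min to give ΔA/min, background-corrected for H2O2+GSH and for compound colour. Ebselen 41 µM as reference.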

Escherichia coli [7] = assay: Antimicrobial activity against Escherichia coli assessed as diameter of inhibition zone after 2 days by agar diffusion assay relative to ampicillin; format: functional; procedure, shortened: as §2

## O=C1O[C@H]([C@@H](O)CO)C(O)=C1O [ASCORBIC ACID]
[1]
  OD: 0.062

## N#C[Se]c1ccc(N2C(=O)CCC2=O)cc1
Candida albicans
  diameter of the inhibition zone (DIZ): 28 mm
Staphylococcus aureus [2]
  Activity_index: 95%
[1]
  OD: 0.065
Staphylococcus aureus [3]
  diameter of the inhibition zone (DIZ): 21 mm
HepG2
  IC50: Not Active
[4]
  Activity: Not Active

## CC1(C)S[C@@H]2[C@H](NC(=O)[C@H](N)c3ccccc3)C(=O)N2[C@H]1C(=O)O [AMPICILLIN]
Staphylococcus aureus [3]
  diameter of the inhibition zone (DIZ): 22 mm
Escherichia coli [5]
  diameter of the inhibition zone (DIZ): 24 mm

## O=C(O)CCC(=O)Nc1ccc([Se][Se]c2ccc(NC(=O)CCC(=O)O)cc2)cc1
Candida albicans
  diameter of the inhibition zone (DIZ): 19 mm
[6]
  Activity: Active
Staphylococcus aureus [2]
  Activity_index: 91%
[1]
  OD: 0.088
Staphylococcus aureus [3]
  diameter of the inhibition zone (DIZ): 20 mm
HepG2
  IC50: Not Active
[4]
  Activity: Active

## O=c1c2ccccc2[se]n1-c1ccccc1 [EBSELEN]
[6]
  Activity: Active
[4]
  Activity: Active

## O=C(O)/C=C\C(=O)Nc1ccc([Se][Se]c2ccc(NC(=O)/C=C\C(=O)O)cc2)cc1
[6]
  Activity: Active
Staphylococcus aureus [2]
  Activity_index: 95%
[1]
  OD: 0.089
Staphylococcus aureus [3]
  diameter of the inhibition zone (DIZ): 21 mm
HepG2
  pIC50: 5.52
[4]
  Activity: Active

## O=C1C=CC(=O)N1c1ccc([Se][Se]c2ccc(N3C(=O)C=CC3=O)cc2)cc1
Escherichia coli [7]
  Activity_index: 29%
[6]
  Activity: Active
[1]
  OD: 0.055
HepG2
  pIC50: 4.89
Escherichia coli [5]
  diameter of the inhibition zone (DIZ): 7 mm
[4]
  Activity: Active

## N#C[Se]c1ccc(NC(=O)CCCC(=O)O)cc1
[6]
  Activity: Active
Staphylococcus aureus [2]
  Activity_index: 91%
[1]
  OD: 0.068
Staphylococcus aureus [3]
  diameter of the inhibition zone (DIZ): 20 mm
HepG2
  pIC50: 5.15
[4]
  Activity: Not Active

## CC(C)C(C(=O)NC(C)(C)C)N(Cc1ccccc1)C(=O)c1ccccc1[Se][Se]c1ccccc1C(=O)N(Cc1ccccc1)C(C(=O)NC(C)(C)C)C(C)C (stereo not drawn)
[6]
  Activity: Active
[1]
  OD: 0.073
HepG2
  IC50: Not Active
[4]
  Activity: Not Active

## O=c1c2ccccc2[se]n1-c1ccc([Se][Se]c2ccc(-n3[se]c4ccccc4c3=O)cc2)cc1
[6]
  Activity: Not Active
[1]
  OD: 0.06
HepG2
  pIC50: 4.40
[4]
  Activity: Active

## N#C[Se]c1ccc(-n2[se]c3ccccc3c2=O)cc1
[6]
  Activity: Not Active
[1]
  OD: 0.09
HepG2
  pIC50: 4.19
[4]
  Activity: Active

## O=C1CCC(=O)N1c1ccc([Se][Se]c2ccc(N3C(=O)CCC3=O)cc2)cc1
[6]
  Activity: Active
Staphylococcus aureus [2]
  Activity_index: 64%
[1]
  OD: 0.074
Staphylococcus aureus [3]
  diameter of the inhibition zone (DIZ): 14 mm
HepG2
  pIC50: 4.85
[4]
  Activity: Not Active

## CC(C)C(C(=O)NC(C)(C)C)N(CCc1c[nH]c2ccccc12)C(=O)c1ccccc1[Se][Se]c1ccccc1C(=O)N(CCc1c[nH]c2ccccc12)C(C(=O)NC(C)(C)C)C(C)C (stereo not drawn)
[6]
  Activity: Active
[1]
  OD: 0.07
HepG2
  pIC50: 4.35
[4]
  Activity: Not Active

## N#C[Se]c1ccc(N2C(=O)C=CC2=O)cc1
[6]
  Activity: Active
[1]
  OD: 0.082
HepG2
  pIC50: 6.22
[4]
  Activity: Not Active

## O=C(O)CCCC(=O)Nc1ccc([Se][Se]c2ccc(NC(=O)CCCC(=O)O)cc2)cc1
Candida albicans
  diameter of the inhibition zone (DIZ): 16 mm
[6]
  Activity: Active
Staphylococcus aureus [2]
  Activity_index: 91%
[1]
  OD: 0.083
Staphylococcus aureus [3]
  diameter of the inhibition zone (DIZ): 20 mm
HepG2
  pIC50: 4.17
[4]
  Activity: Active

## N#C[Se]c1ccc(NC(=O)/C=C\C(=O)O)cc1
Candida albicans
  diameter of the inhibition zone (DIZ): 27 mm
Staphylococcus aureus [2]
  Activity_index: 73%
[1]
  OD: 0.051
Staphylococcus aureus [3]
  diameter of the inhibition zone (DIZ): 16 mm
HepG2
  pIC50: 5.30
[4]
  Activity: Active

## N#C[Se]c1ccc(NC(=O)CCC(=O)O)cc1
Staphylococcus aureus [2]
  Activity_index: 68%
[1]
  OD: 0.053
Staphylococcus aureus [3]
  diameter of the inhibition zone (DIZ): 15 mm
HepG2
  IC50: Not Active
[4]
  Activity: Active

## Cc1ccc(C(C(=O)NC(C)(C)C)N(CCc2c[nH]c3ccccc23)C(=O)c2ccccc2[Se][Se]c2ccccc2C(=O)N(CCc2c[nH]c3ccccc23)C(C(=O)NC(C)(C)C)c2ccc(C)cc2)cc1 (stereo not drawn)
[6]
  Activity: Active
Staphylococcus aureus [2]
  Activity_index: 55%
[1]
  OD: 0.073
Staphylococcus aureus [3]
  diameter of the inhibition zone (DIZ): 12 mm
HepG2
  IC50: Not Active
[4]
  Activity: Not Active

## Clc1ccccc1C(c1ccccc1)(c1ccccc1)n1ccnc1 [CLOTRIMAZOLE]
Candida albicans
  diameter of the inhibition zone (DIZ): 28 mm

## N#C[Se]c1ccc(N2C(=O)CCCC2=O)cc1
[6]
  Activity: Active
[1]
  OD: 0.078
HepG2
  pIC50: 4.33
[4]
  Activity: Not Active

## O=C1CCCC(=O)N1c1ccc([Se][Se]c2ccc(N3C(=O)CCCC3=O)cc2)cc1
[6]
  Activity: Active
Staphylococcus aureus [2]
  Activity_index: 90%
[1]
  OD: 0.09
Staphylococcus aureus [3]
  diameter of the inhibition zone (DIZ): 21 mm
HepG2
  pIC50: 4.46
[4]
  Activity: Not Active

## O=c1[nH]cc(F)c(=O)[nH]1 [FLUOROURACIL]
HepG2
  pIC50: 5.10
